Assay results of several laboratories.
Each line is one published result; the experiments were not run side by side.
TMEM97: Sigma intracellular receptor 2 (TMEM97, Homo sapiens, UniProt Q5BJF2)
tspO: tspO (Cereibacter sphaeroides, UniProt Q9RFC8)
Serine protease HTRA1 S328A: Serine protease HTRA1 (Homo sapiens, UniProt Q92743, S328A)

Compound | target | test | setting | measurement | value
COc1cc2c(cc1OC)C(=O)C(CC1CCN(Cc3ccccc3)CC1)C2 (centres unmarked) | TMEM97 | ligand displacement, radioligand | – | Ki | 84 nM
CC(C)(NC(=O)O[C@@H]1CN2CCC1CC2)c1csc(-c2ccc(F)cc2)n1 | Lysosomal acid glucosylceramidase (GBA1, Homo sapiens, UniProt P04062) | enzyme activity, inhibitor | – | IC50 | > 300000 nM
CC1CCN(CCCC(=O)c2ccc(F)cc2)CC1 | TMEM97 | ligand displacement, radioligand | – | Ki | 115 nM
CC(C)C[C@H](NC(=O)[C@H](Cc1ccccc1)NC(=O)c1cnccn1)B(O)O | Dipeptidyl peptidase 2 (Homo sapiens, UniProt Q9UHL4) | enzyme activity, inhibitor | – | IC50 | 8500 nM
O=C1Nc2ccccc2/C1=C/c1cn(-c2nc(Cl)nc(N3CCOCC3)n2)c2ccccc12 | Prostaglandin G/H synthase 2 (PTGS2, Homo sapiens, UniProt P35354) | enzyme activity, inhibitor | – | IC50 | 2000 nM
Cc1c(-c2ccccc2)no[n+]1[O-] | Thioredoxin glutathione reductase (Schistosoma mansoni, UniProt Q962Y6) | enzyme activity, inhibitor | – | IC50 | > 50000 nM
COc1cc(/C=C/C(=O)CC(=O)/C=C/c2ccc(O)c(OC)c2)ccc1O | tspO | binding, fluorescence | – | Kd | 1400 nM
CN(CCCN1c2ccccc2CCc2ccccc21)CC(=O)c1ccc(Cl)cc1 | TMEM97 | ligand displacement, radioligand | – | Ki | 2010 nM
O=c1c(O)c(-c2ccc(O)c(O)c2)oc2cc(O)ccc12 | Ribosomal protein S6 kinase beta-1 (RPS6KB1, Homo sapiens, UniProt P23443) | cell-free assay, competition with immobilised ligand | – | Kd | 940 nM
CC[C@H](C)[C@H](NC(=O)[C@H](Cc1c[nH]c2ccccc12)NC(=O)[C@H](C)NC(=O)[C@H](C)NC(=O)[C@H](Cc1ccc(O)cc1)NC(=O)[C@@H](N)CO)C(=O)N[C@@H](CC(=O)O)C(=O)N[C@H](C(=O)N[C@@H](CCC(=O)O)C(=O)N[C@@H](CO)C(=O)N[C@@H](CC(C)C)C(=O)O)C(C)C | Serine protease HTRA1 S328A | binding, ITC | pH 8 | Kd | 43300 nM
COc1cc2c(cc1OC)CN(CCc1ccc(NC(=O)c3cc(OC)c(OC)cc3NC(=O)c3cnc4ccccc4c3)cc1)CC2 | TMEM97 | ligand displacement, radioligand | – | Ki | 17.8 nM
CC[C@H](C)[C@H](NC(=O)[C@H](Cc1c[nH]c2ccccc12)NC(=O)[C@H](C)NC(=O)[C@H](C)NC(=O)[C@H](Cc1ccc(O)cc1)NC(=O)[C@@H](N)CO)C(=O)N[C@@H](CC(=O)O)C(=O)N[C@@H](CO)C(=O)N[C@H](C(=O)N[C@@H](CC(C)C)C(=O)N[C@@H](C)C(=O)O)C(C)C | Serine protease HTRA1 S328A | binding, ITC | pH 8 | Kd | 3900 nM
CCC(C)N(C)C(=O)c1cc2ccccc2c(-c2ccccc2Cl)n1 (centres unmarked) | tspO | binding, fluorescence | – | Kd | 10000 nM
CC(C)C[C@H](NC(=O)[C@H](CO)NC(=O)[C@H](CCC(=O)O)NC(=O)[C@@H](NC(=O)[C@H](CC(C)C)NC(=O)[C@H](CC(=O)O)NC(=O)[C@H](CC(=O)O)NC(=O)[C@H](CC(=O)O)NC(=O)[C@@H](NC(=O)[C@H](Cc1c[nH]c2ccccc12)NC(=O)[C@@H](N)CCC(=O)O)[C@@H](C)O)C(C)C)C(=O)O | Serine protease HTRA1 S328A | binding, ITC | pH 8 | Kd | 39700 nM
Cc1c2ccncc2c(C)c2c1[nH]c1ccccc12 | TMEM97 | ligand displacement, radioligand | – | Ki | > 10000 nM
COc1cc(Nc2ncc(F)c(Nc3ccc4c(n3)NC(=O)C(C)(C)O4)n2)cc(OC)c1OC | UDP-glucuronosyltransferase 1A1 (UGT1A1, Homo sapiens, UniProt P22309) | enzyme activity, inhibitor | – | IC50 | 158 nM
NC[C@@H]1[C@H]2CN3C(=O)c4cccn4[C@@H]4NC(N)=N[C@@]43[C@@H]2[C@]2(N=C(N)N[C@H]2O)[C@H]1Cl (single isomer, unassigned) | Proteasome subunit beta type-8, chymotrypsin-like site (PSMB8, Homo sapiens, UniProt P28062) | enzyme activity, inhibitor | – | IC50 | 2800 nM
